Measurements taken from ChEMBL document CHEMBL4041534, “Treatment of Sepsis Pathogenesis with High Mobility Group Box Protein 1-Regulating Anti-inflammatory Agents” (J Med Chem, 2017).
Positions count from the first letter of the chain named. In brackets after ≈: the same amount, converted by molar mass. Activity calls are given as the source filed them. The rule behind the calls is not given here.

Experiments:
[1] = target: T1, High mobility group protein B1 (Mus musculus) (UniProt P63158); test: Inhibition of HMGB1 translocation from nucleus to cytosol in LPS-stimulated mouse RAW264.7 cells assessed as inhibition of NO release at 10 uM measured after 24 hrs by Griess assay relative to control
T1 sequence (whole entry): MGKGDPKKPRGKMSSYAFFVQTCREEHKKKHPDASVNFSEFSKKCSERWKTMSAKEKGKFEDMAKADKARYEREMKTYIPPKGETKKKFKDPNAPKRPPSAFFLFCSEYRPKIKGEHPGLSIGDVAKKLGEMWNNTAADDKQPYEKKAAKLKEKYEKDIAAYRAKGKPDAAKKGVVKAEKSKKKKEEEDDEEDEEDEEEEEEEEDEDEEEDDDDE
How it was run: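 Raw264.7 cells, seeded 1 day earlier, were moved to serum-free DMEM and exposed to 100 ng/mL LPS with 10 μM compound for 24 h. Supernatant NO was measured with Griess reagent (sulfanilamide/N-(1-naphthyl)ethylenediamine/phosphoric acid) at room temperature, absorbance 548 nm. Inhibition was set against LPS+DMSO wells, blank-corrected, with four control wells. At least three independent experiments.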

[2] = Cytotoxicity against mouse RAW264.7 cells assessed as cell viability at 10 uM in presence of LPS measured after 24 hrs by WST assay relative to control; format: cell-based; details: read-out: Activity
How it was run: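 Raw264.7 cells, seeded 1 day earlier, were washed into serum-free DMEM and given 100 ng/mL LPS plus compound (10 μM) for 24 h. After the supernatant was removed, wells were refilled with 10% FBS DMEM and WST reagent was added for 20 min at 37 °C. Absorbance was read at 450 nm, and viability is relative to vehicle. At least three independent experiments.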

[3] = target: T1, High mobility group protein B1 (Mus musculus); test: Inhibition of HMGB1 translocation from nucleus to cytosol in LPS-stimulated mouse RAW264.7 cells assessed as inhibition of TNF-alpha production at 10 uM measured after 4 hrs by ELISA relative to control
How it was run: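 Raw264.7 cells in serum-free DMEM were treated with 100 ng/mL LPS and 10 μM compound (final). After 4 h, medium was diluted in 1% BSA/PBS and secreted TNF-α was quantified by ELISA against a standard curve of TNF-α protein. Inhibition is relative to control. At least three independent experiments.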

[4] = target: T1, High mobility group protein B1 (Mus musculus); test: Inhibition of HMGB1 nuclear translocation in LPS-stimulated mouse RAW264.7 cells at 20 uM pretreated for 1 hr followed by LPS-induction measured after 2 hrs by Hoechst 33342/TRITC staining based immunofluorescence microscopic method
How it was run: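 Raw264.7 cells on chambered coverglass were pretreated with 20 μM compound for 1 h, then given 500 ng/mL LPS for 2 h. Cells were fixed in 4% paraformaldehyde, permeabilized with methanol at −20 °C, blocked with 2% BSA, and stained with anti-HMGB1 plus TRITC secondary and Hoechst 33342. Imaged by deconvolution fluorescence microscopy. At least three independent experiments.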

[5] = target: T1, High mobility group protein B1 (Mus musculus); test: Inhibition of HMGB1 nuclear translocation in LPS-stimulated mouse RAW264.7 cells assessed as inhibition of IL-6 production at 10 uM pretreated for 1 hr followed by LPS-induction by Western blot analysis
How it was run: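 Raw264.7 cells were pretreated with 10 μM compound for 1 h, then given 100 ng/mL LPS. IL-6 released into the culture medium was detected by Western blot with ECL chemiluminescence, DMSO as control. At least three independent experiments.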

[6] = target: T2, High mobility group protein B1 (Homo sapiens) (UniProt P09429); test: Inhibition of ICM-BP binding to recombinant human HMGB1 assessed as reduction in Cy5-azide incorporation pretreated for 60 mins followed by ICM-BP addition for 20 mins and subsequent UV light irradiation for 5 mins by fluorescence assay
T2 sequence (whole entry): T1 sequence (whole entry) with D189E, E202D
How it was run: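 Purified HMGB1 (1 μg in water) was pretreated with competitor for 60 min, with DMSO held at 0.8% final. ICM-BP (5 μM) was then added for 20 min, followed by 365 nm UV for 5 min on ice. Cy5-azide was attached by click reaction, then samples were run on 12.5% SDS-PAGE and in-gel fluorescence scanned. Competitor was dosed in a graded series.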

[7] = target: MAP kinase p38 (Mus musculus) (UniProt P47811+O08911+Q9WUI1+Q9Z1B7); test: Inhibition of MAPK p38 phosphorylation at Thr180/Tyr182 resdiues in LPS-stimulated mouse RAW264.7 cells at 20 uM pretreated followed by LPS-induction by Western blot analysis
How it was run: (§1)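 Raw264.7 cells were pretreated with 20 μM compound, then stimulated with 100 ng/mL LPS, with DMSO as control. Lysates in RIPA buffer with protease and phosphatase inhibitors were normalized by BCA and run on SDS-PAGE/Western blot for phospho-p38, JNK and ERK, with GAPDH as loading control. Detection by ECL, and band intensities were quantified. At least three independent experiments.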

Mus musculus [8] = species: Mus musculus; test: Inhibition of JNK phosphorylation at Thr183/Tyr185 resdiues in LPS-stimulated mouse RAW264.7 cells at 20 uM pretreated followed by LPS-induction by Western blot analysis; how it was run: as §1
Mus musculus [9] = species: Mus musculus; test: Inhibition of ERK phosphorylation in LPS-stimulated mouse RAW264.7 cells at 20 uM pretreated followed by LPS-induction by Western blot analysis; how it was run: as §1
Mus musculus [10] = species: Mus musculus; test: Inhibition of NF-kappaB p65 nuclear translocation in LPS-stimulated mouse RAW264.7 cells at 20 uM pretreated followed by LPS-induction by Hoechst 33342/TRITC staining based immunofluorescence microscopic method
How it was run: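 NF-κB p65 immunofluorescence in Raw264.7 cells pretreated with 20 μM compound, then stimulated with 500 ng/mL LPS. Fixation was 4% paraformaldehyde, methanol permeabilization at −20 °C, and BSA blocking. Cells were stained with anti-p65 plus TRITC secondary and Hoechst 33342 nuclear stain, then imaged by deconvolution microscopy. At least three independent experiments.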

[11] = Equilibrium aqueous solubility of the compound by microsol method; format: physicochemical
How it was run: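 Equilibrium aqueous solubility by the μsol method. Mean ± SD, n = 3.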

[12] = Stability in mouse liver microsomes assessed as compound remaining preincubated for 5 mins followed by NADPH addition measured after 30 mins LC/MS/MS method; format: ADME, microsome; details: read-out: Stability
How it was run: (§2)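 Compounds were incubated with human or mouse liver microsomes in 100 mM potassium phosphate, pH 7.4, at 37 °C for 5 min. NADPH regenerating solution was added, and the reaction was stopped at 30 min with ice-cold acetonitrile containing imipramine internal standard. Percent remaining was measured by LC/MS/MS. Mean ± SD, n = 3.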

[13] = Stability in human liver microsomes assessed as compound remaining preincubated for 5 mins followed by NADPH addition measured after 30 mins LC/MS/MS method; format: ADME, microsome; details: read-out: Stability; how it was run: as §2
Mus musculus [14] = test: Anti-inflammatory activity in C57BL/6(B6) mouse model of CLP-induced sepsis assessed as survival rate at 10 mg/kg, ip administered daily for 21 days starting from 1 hr prior to CLP-induction (reference value: 10 %); format: functional
Mus musculus [15] = test: Anti-inflammatory activity in C57BL/6(B6) mouse model of CLP-induced sepsis assessed as decrease in serum IL-6 level at 10 mg/kg, ip administered daily for 21 days starting from 1 hr prior to CLP-induction by ELISA; format: functional, organism-based
How it was run: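 Serum IL-6 measured by sandwich ELISA. Blood was taken from CLP-induced C57BL/6 mice 24 h after surgery. Plates coated with anti-IL-6 mAb overnight at 4 °C and blocked with 1% BSA/PBS; serum incubated overnight at 4 °C. Detection used biotinylated anti-IL-6 and streptavidin-HRP, TMB development and absorbance at 450 nm. Run in triplicate, three independent repeats.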

RAW264.7 = test: Cytotoxicity against mouse RAW264.7 cells assessed as reduction in cell viability at >10 uM in presence of LPS measured after 24 hrs by WST assay; format: cell-based; details: raw264.7, 24 h

Compound	inhibition [1]	viability at 24 h, 10 µM [2]	inhibition [3]	further results
CNc1ccc2c(c1)OC(C)(C)C1=CCn3c(=O)n(-c4ccccc4)c(=O)n3C12 (stereo unspecified)	52%	–	–	–
CC(=O)c1ccc(-n2c(=O)n3n(c2=O)C2C(=CC3)C(C)(C)Oc3cc(O)ccc32)cc1 (stereo unspecified)	93%	111%	68%	inhibition [4]: Active; inhibition [5]: Active; inhibition [6]: Dose-dependent effect; inhibition [7]: Active; inhibition (Mus musculus [8]): Active; inhibition (Mus musculus [9]): Active; inhibition (Mus musculus [10]): Active; solubility thermodynamic [11]: 162 µg/mL (≈ 387 µM); remaining at 0.5 h [12]: 2.46%; remaining at 0.5 h [13]: 30.2%; survival at 10 mg/kg (Mus musculus [14]): 74%; Activity (Mus musculus [15]): Active
COc1ccc(-n2c(=O)n3n(c2=O)C2C(=CC3)C(C)(C)Oc3cc(O)ccc32)cc1 (stereo unspecified)	89%	127%	44%	–
CC1(C)Oc2cc(O)ccc2C2C1=CCn1c(=O)n(-c3ccc(F)cc3)c(=O)n12 (stereo unspecified)	87%	109%	44%	–
CCCN1CCC2(CC1)Oc1cc(O)ccc1C1C2=CCn2c(=O)n(-c3ccccc3)c(=O)n21 (stereo unspecified)	47%	–	–	–
COc1ccccc1-n1c(=O)n2n(c1=O)C1C(=CC2)C(C)(C)Oc2cc(O)ccc21 (stereo unspecified)	66%	115%	–	–
CC1(C)Oc2cc(O)ccc2C2C1=CCn1c(=O)n(-c3ccc(C(C)(C)C)cc3)c(=O)n12 (stereo unspecified)	99%	105%	–	Activity (RAW264.7): Toxic
CC1(C)Oc2cc(O)ccc2C2C1=CCn1c(=O)n(-c3ccc4c(c3)OCO4)c(=O)n12 (stereo unspecified)	92%	121%	46%	inhibition [4]: Active; inhibition [5]: Active
COc1ccc2c(c1)C1C(=CCn3c(=O)n(-c4ccccc4)c(=O)n31)C(C)(C)O2 (stereo unspecified)	55%	–	–	–
CC1(C)Oc2cc(O)ccc2C2C1=CCn1c(=O)n(-c3ccc(C(F)(F)F)cc3)c(=O)n12 (stereo unspecified)	85%	106%	–	Activity (RAW264.7): Toxic
COc1ccc2c(c1)OC(C)(C)C1=CCn3c(=O)n(-c4ccccc4)c(=O)n3C12 (stereo unspecified)	44%	–	–	–
CCCCc1ccc(-n2c(=O)n3n(c2=O)C2C(=CC3)C(C)(C)Oc3cc(O)ccc32)cc1 (stereo unspecified)	99%	50%	–	Activity (RAW264.7): Toxic
